Test system: Fibroblast
Experiment: Multiplex assay against human fibroblast
Format: toxicity, cell-based
Outline: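 With compound added, live cells were imaged on a CQ1 microscope at 37°C and 5% CO2; staining with Hoechst33342, BioTracker Green Microtubule Cytoskeleton Dye, MitoTracker Red and Annexin V Alexa Fluor 680 had been done at seeding. The CellPathfinder machine-learning gating scheme split cells into Hoechst high-intensity objects or normal cells, normal cells into healthy, pyknosed or fragmented nuclei, and pyknosed cells into mitotic or apoptotic. The tubulin, mitochondrial-mass and membrane-permeability phenotypes are per cents of healthy-nucleus cells.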

[1] = 12 h, 1 µM, compound concentration 1 uM, replicate 1
[2] = 12 h, 1 µM, compound concentration 1 uM, replicate 2
[3] = 12 h, 10 µM, compound concentration 10 uM, replicate 1
[4] = 12 h, 10 µM, compound concentration 10 uM, replicate 2
[5] = 24 h, 1 µM, compound concentration 1 uM, replicate 1
[6] = 24 h, 1 µM, compound concentration 1 uM, replicate 2
[7] = 24 h, 10 µM, compound concentration 10 uM, replicate 1
[8] = 24 h, 10 µM, compound concentration 10 uM, replicate 2
[9] = 48 h, 1 µM, compound concentration 1 uM, replicate 1
[10] = 48 h, 1 µM, compound concentration 1 uM, replicate 2
[11] = 48 h, 10 µM, compound concentration 10 uM, replicate 1
[12] = 48 h, 10 µM, compound concentration 10 uM, replicate 2

`CC1(COc2ccc3c(c2)ncn3-c2ccc3cccc(N4CCC(N)CC4)c3n2)COC1` [CRENOLANIB] was tested, and the “Population Apoptotic (%)” value [1] was 61%, the “Population Fragmented Nuclei (%)” value [1] was 27% and the “Population Healthy Nuclei (%)” value [1] was 60%. For the same compound, the “Population Hoechst High Intensity Objects (%)” value [1] was 2%, the “Population Membrane Permeable-Phenotype (%)” value [1] was 0% and the “Population Mitochondria Different-Phenotype (%)” value [1] was 4%. The “Population Mitotic Cells (%)” value [1] was 38%, the “Population Normal (%)” value [1] was 97% and the “Population Pyknosed Nuclei (%)” value [1] was 12%. The “Population Tubulin-Different-Phenotype (%)” value [1] was 48%, the “Population Apoptotic (%)” value [2] was 18% and the “Population Fragmented Nuclei (%)” value [2] was 33%. For the same compound, the “Population Healthy Nuclei (%)” value [2] was 47%, the “Population Hoechst High Intensity Objects (%)” value [2] was 4% and the “Population Membrane Permeable-Phenotype (%)” value [2] was 7%. For the same compound, the “Population Mitochondria Different-Phenotype (%)” value [2] was 9%, the “Population Mitotic Cells (%)” value [2] was 81% and the “Population Normal (%)” value [2] was 95%. The “Population Pyknosed Nuclei (%)” value [2] was 18%, the “Population Tubulin-Different-Phenotype (%)” value [2] was 67% and the “Population Apoptotic (%)” value [3] was 33%. The “Population Fragmented Nuclei (%)” value [3] was 21%, the “Population Healthy Nuclei (%)” value [3] was 48% and the “Population Hoechst High Intensity Objects (%)” value [3] was 4%. For the same compound, the “Population Membrane Permeable-Phenotype (%)” value [3] was 2%, the “Population Mitochondria Different-Phenotype (%)” value [3] was 6% and the “Population Mitotic Cells (%)” value [3] was 66%. For the same compound, the “Population Normal (%)” value [3] was 95%, the “Population Pyknosed Nuclei (%)” value [3] was 30% and the “Population Tubulin-Different-Phenotype (%)” value [3] was 43%. The “Population Apoptotic (%)” value [4] was 34%, the “Population Fragmented Nuclei (%)” value [4] was 29% and the “Population Healthy Nuclei (%)” value [4] was 40%. The “Population Hoechst High Intensity Objects (%)” value [4] was 13%, the “Population Membrane Permeable-Phenotype (%)” value [4] was 6% and the “Population Mitochondria Different-Phenotype (%)” value [4] was 9%. The “Population Mitotic Cells (%)” value [4] was 65%, the “Population Normal (%)” value [4] was 86% and the “Population Tubulin-Different-Phenotype (%)” value [4] was 48%. For the same compound, the “Population Apoptotic (%)” value [5] was 92%, the “Population Fragmented Nuclei (%)” value [5] was 29% and the “Population Healthy Nuclei (%)” value [5] was 60%. The “Population Hoechst High Intensity Objects (%)” value [5] was 0%, the “Population Membrane Permeable-Phenotype (%)” value [5] was 0% and the “Population Mitochondria Different-Phenotype (%)” value [5] was 9%. For the same compound, the “Population Mitotic Cells (%)” value [5] was 7%, the “Population Normal (%)” value [5] was 99% and the “Population Pyknosed Nuclei (%)” value [5] was 9%. The “Population Tubulin-Different-Phenotype (%)” value [5] was 61%, the “Population Apoptotic (%)” value [6] was 50% and the “Population Fragmented Nuclei (%)” value [6] was 41%. For the same compound, the “Population Healthy Nuclei (%)” value [6] was 48%, the “Population Hoechst High Intensity Objects (%)” value [6] was 1% and the “Population Membrane Permeable-Phenotype (%)” value [6] was 4%. For the same compound, the “Population Mitotic Cells (%)” value [6] was 50%, the “Population Normal (%)” value [6] was 98% and the “Population Pyknosed Nuclei (%)” value [6] was 10%. The “Population Tubulin-Different-Phenotype (%)” value [6] was 63%, the “Population Apoptotic (%)” value [7] was 36% and the “Population Fragmented Nuclei (%)” value [7] was 23%. For the same compound, the “Population Healthy Nuclei (%)” value [7] was 51%, the “Population Hoechst High Intensity Objects (%)” value [7] was 16% and the “Population Membrane Permeable-Phenotype (%)” value [7] was 0%. For the same compound, the “Population Mitochondria Different-Phenotype (%)” value [7] was 8%, the “Population Mitotic Cells (%)” value [7] was 63% and the “Population Normal (%)” value [7] was 83%. For the same compound, the “Population Pyknosed Nuclei (%)” value [7] was 24%, the “Population Tubulin-Different-Phenotype (%)” value [7] was 23% and the “Population Apoptotic (%)” value [8] was 34%. The “Population Fragmented Nuclei (%)” value [8] was 25%, the “Population Healthy Nuclei (%)” value [8] was 46% and the “Population Hoechst High Intensity Objects (%)” value [8] was 17%. The “Population Membrane Permeable-Phenotype (%)” value [8] was 6%, the “Population Mitochondria Different-Phenotype (%)” value [8] was 6% and the “Population Mitotic Cells (%)” value [8] was 65%. For the same compound, the “Population Normal (%)” value [8] was 82%, the “Population Pyknosed Nuclei (%)” value [8] was 28% and the “Population Tubulin-Different-Phenotype (%)” value [8] was 38%. The “Population Apoptotic (%)” value [9] was 75%, the “Population Fragmented Nuclei (%)” value [9] was 32% and the “Population Healthy Nuclei (%)” value [9] was 60%. The “Population Hoechst High Intensity Objects (%)” value [9] was 1%, the “Population Membrane Permeable-Phenotype (%)” value [9] was 0% and the “Population Mitochondria Different-Phenotype (%)” value [9] was 8%. For the same compound, the “Population Mitotic Cells (%)” value [9] was 25%, the “Population Normal (%)” value [9] was 98% and the “Population Pyknosed Nuclei (%)” value [9] was 7%. For the same compound, the “Population Tubulin-Different-Phenotype (%)” value [9] was 55%, the “Population Apoptotic (%)” value [10] was 20% and the “Population Fragmented Nuclei (%)” value [10] was 44%. The “Population Healthy Nuclei (%)” value [10] was 44%, the “Population Hoechst High Intensity Objects (%)” value [10] was 0% and the “Population Membrane Permeable-Phenotype (%)” value [10] was 5%. The “Population Mitochondria Different-Phenotype (%)” value [10] was 7%, the “Population Mitotic Cells (%)” value [10] was 80% and the “Population Normal (%)” value [10] was 99%. For the same compound, the “Population Pyknosed Nuclei (%)” value [10] was 12%, the “Population Tubulin-Different-Phenotype (%)” value [10] was 74% and the “Population Apoptotic (%)” value [11] was 42%. For the same compound, the “Population Fragmented Nuclei (%)” value [11] was 16%, the “Population Healthy Nuclei (%)” value [11] was 62% and the “Population Hoechst High Intensity Objects (%)” value [11] was 24%. For the same compound, the “Population Membrane Permeable-Phenotype (%)” value [11] was 1%, the “Population Mitochondria Different-Phenotype (%)” value [11] was 6% and the “Population Mitotic Cells (%)” value [11] was 57%. For the same compound, the “Population Normal (%)” value [11] was 75%, the “Population Pyknosed Nuclei (%)” value [11] was 21% and the “Population Tubulin-Different-Phenotype (%)” value [11] was 23%. For the same compound, the “Population Apoptotic (%)” value [12] was 37%, the “Population Fragmented Nuclei (%)” value [12] was 23% and the “Population Healthy Nuclei (%)” value [12] was 42%. The “Population Hoechst High Intensity Objects (%)” value [12] was 21%, the “Population Mitotic Cells (%)” value [12] was 62% and the “Population Normal (%)” value [12] was 78%. For the same compound, the “Population Pyknosed Nuclei (%)” value [12] was 33% and the “Population Tubulin-Different-Phenotype (%)” value [12] was 27%.

From ChEMBL document CHEMBL5058577, “EUbOPEN Chemogenomics Library 2 (Multiplex)” (2022)
